Measured values from ChEMBL document CHEMBL4257524, “Design and synthesis of conformationally constraint Dyrk1A inhibitors by creating an intramolecular H-bond involving a benzothiazole core” (Medchemcomm, 2018).

Legend:
[1] = target: T1, Dual specificity tyrosine-phosphorylation-regulated kinase 1B (Homo sapiens, UniProt Q9Y463); test: Inhibition of full length recombinant human GST-tagged Dyrk1B expressed in baculovirus expression system at 0.5 uM using KKISGRLSPIMTEQ-NH2 peptide as substrate in presence of [gamma-32P]-ATP relative to control
Summary of the method: (§1)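 Dyrk1B kinase assay with ATP at 15 μM. Single-point % inhibition measured at 0.5 μM, and IC50 determined. Values are means of at least two independent experiments, each run in duplicate, with standard deviation <10%.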
Target sequence in this assay (Q9Y463 whole entry, looked up): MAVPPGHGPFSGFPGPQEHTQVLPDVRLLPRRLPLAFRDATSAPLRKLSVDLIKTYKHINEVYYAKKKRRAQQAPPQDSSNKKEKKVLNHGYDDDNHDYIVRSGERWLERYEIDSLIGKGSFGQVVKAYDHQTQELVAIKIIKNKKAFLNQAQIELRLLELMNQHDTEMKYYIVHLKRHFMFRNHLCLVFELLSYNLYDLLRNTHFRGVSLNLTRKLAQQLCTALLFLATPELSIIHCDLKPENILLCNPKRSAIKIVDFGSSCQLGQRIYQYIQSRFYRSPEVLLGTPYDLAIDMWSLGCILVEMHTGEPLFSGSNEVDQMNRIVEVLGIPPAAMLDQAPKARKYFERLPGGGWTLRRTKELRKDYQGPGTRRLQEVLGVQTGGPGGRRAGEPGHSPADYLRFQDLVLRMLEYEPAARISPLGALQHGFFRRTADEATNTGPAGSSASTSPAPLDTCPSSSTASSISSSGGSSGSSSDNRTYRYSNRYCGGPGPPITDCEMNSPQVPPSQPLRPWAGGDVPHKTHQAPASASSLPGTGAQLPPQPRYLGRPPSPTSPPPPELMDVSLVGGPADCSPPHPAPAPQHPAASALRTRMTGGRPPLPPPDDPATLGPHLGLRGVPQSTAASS

[2] = target: T1, Dual specificity tyrosine-phosphorylation-regulated kinase 1B; test: Inhibition of full length recombinant human GST-tagged Dyrk1B expressed in baculovirus expression system using KKISGRLSPIMTEQ-NH2 peptide as substrate in presence of [gamma-32P]-ATP; summary of the method: as §1
Target sequence in this assay (Q9Y463 whole entry): as the sequence (Q9Y463 whole entry, looked up) above

[3] = target: T2, Dual specificity tyrosine-phosphorylation-regulated kinase 1A (Homo sapiens, UniProt Q13627); test: Inhibition of recombinant human N-terminal His6-tagged Dyrk1A catalytic domain expressed in Escherichia coli BL21 (DE3) using KKISGRLSPIMTEQ-NH2 peptide as substrate in presence of [gamma-32P]-ATP
[4] = Half life in human liver S9 fraction assessed as CYP450-mediated compound degradation at 0.3 uM after 15 to 60 mins by LC-MS/MS analysis; type: ADME, subcellular
Summary of the method: (§2)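 Pooled human liver S9 fraction incubated with compound at 37 °C. Samples taken at 0, 15, 30 and 60 min, and parent compound quantified by MS. Half-life and parent compound remaining derived from these measurements.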

[5] = Drug metabolism in human liver S9 fraction assessed as CYP450-mediated metabolite formation by measuring parent compound remaining at 0.3 uM after 60 mins by LC-MS/MS analysis; type: ADME, subcellular; conditions: s9, 1 h; summary of the method: as §2
[6] = target: T3, Serine/threonine-protein kinase haspin (Homo sapiens) (UniProt Q8TF76); test: Inhibition of recombinant human N-terminal GST-tagged Haspin expressed in baculovirus expression system at 5 uM relative to control
T3 sequence (whole entry): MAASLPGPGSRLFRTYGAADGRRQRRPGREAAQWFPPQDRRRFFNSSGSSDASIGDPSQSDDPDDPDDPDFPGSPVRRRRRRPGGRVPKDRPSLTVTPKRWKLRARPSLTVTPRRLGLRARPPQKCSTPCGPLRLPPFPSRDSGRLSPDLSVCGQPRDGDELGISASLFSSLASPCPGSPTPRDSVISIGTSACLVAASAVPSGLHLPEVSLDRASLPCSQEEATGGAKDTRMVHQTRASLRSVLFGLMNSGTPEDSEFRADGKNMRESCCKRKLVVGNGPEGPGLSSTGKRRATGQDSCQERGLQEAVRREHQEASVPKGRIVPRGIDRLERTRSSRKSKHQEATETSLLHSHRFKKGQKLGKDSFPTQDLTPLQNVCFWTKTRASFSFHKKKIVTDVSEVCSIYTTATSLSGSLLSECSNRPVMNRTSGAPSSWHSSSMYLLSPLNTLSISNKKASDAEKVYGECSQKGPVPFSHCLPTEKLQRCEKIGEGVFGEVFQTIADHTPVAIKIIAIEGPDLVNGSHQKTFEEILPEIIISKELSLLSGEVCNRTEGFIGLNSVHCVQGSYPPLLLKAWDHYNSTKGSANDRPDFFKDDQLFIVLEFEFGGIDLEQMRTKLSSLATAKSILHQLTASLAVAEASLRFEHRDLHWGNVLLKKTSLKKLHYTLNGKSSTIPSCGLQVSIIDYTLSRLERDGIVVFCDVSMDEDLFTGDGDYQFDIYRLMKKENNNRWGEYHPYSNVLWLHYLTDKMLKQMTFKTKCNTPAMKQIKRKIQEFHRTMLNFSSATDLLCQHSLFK
Summary of the method: (§3)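 Kinase panel run at a single 5 μM inhibitor concentration with ATP at 100 μM. Activity expressed as % inhibition. Values are means of at least two duplicates.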

[7] = target: T2, Dual specificity tyrosine-phosphorylation-regulated kinase 1A; test: Inhibition of recombinant human N-terminal His6-tagged Dyrk1A catalytic domain expressed in Escherichia coli BL21 (DE3) at 5 uM using KKISGRLSPIMTEQ-NH2 peptide as substrate in presence of [gamma-32P]-ATP relative to control; summary of the method: as §3
[8] = target: BDNF/NT-3 growth factors receptor (Homo sapiens) (UniProt Q16620); test: Inhibition of recombinant human His-tagged NTRK2 expressed in baculovirus expression system at 5 uM relative to control; summary of the method: as §3
[9] = target: Homeodomain-interacting protein kinase 1 (Homo sapiens) (UniProt Q86Z02); test: Inhibition of recombinant human GST-tagged HIPK1 expressed in baculovirus expression system at 5 uM relative to control; summary of the method: as §3
[10] = target: T4, Dual specificity protein kinase CLK1 (Homo sapiens, UniProt P49759); test: Inhibition of recombinant GST-tagged human CLK1 expressed in Escherichia coli using RSRSRSRSR peptide as substrate in presence of [gamma-32P]-ATP
Summary of the method: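 CLK1 IC50 determined in kinase assay with ATP at 15 μM.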
Target sequence in this assay (P49759 whole entry): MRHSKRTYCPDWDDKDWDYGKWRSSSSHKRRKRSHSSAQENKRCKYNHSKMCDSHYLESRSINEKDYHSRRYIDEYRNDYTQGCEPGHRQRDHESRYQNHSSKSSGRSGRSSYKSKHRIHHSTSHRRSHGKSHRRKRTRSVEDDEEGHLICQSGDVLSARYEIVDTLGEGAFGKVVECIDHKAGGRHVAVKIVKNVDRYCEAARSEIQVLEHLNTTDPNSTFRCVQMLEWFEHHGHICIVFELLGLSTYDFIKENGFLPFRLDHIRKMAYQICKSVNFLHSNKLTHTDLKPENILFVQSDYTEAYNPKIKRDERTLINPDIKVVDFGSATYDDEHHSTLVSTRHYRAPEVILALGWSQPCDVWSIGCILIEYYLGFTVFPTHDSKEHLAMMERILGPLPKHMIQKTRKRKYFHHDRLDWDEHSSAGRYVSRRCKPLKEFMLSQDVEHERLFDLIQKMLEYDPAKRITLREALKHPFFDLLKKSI

[11] = target: Casein kinase I isoform delta (Homo sapiens) (UniProt P48730); test: Inhibition of full length recombinant human GST-tagged CK1delta expressed in baculovirus expression system at 5 uM relative to control; summary of the method: as §3
Homo sapiens [12] = organism: Homo sapiens; test: Selectivity ratio of IC50 for recombinant GST-tagged human CLK1 to IC50 for recombinant human N-terminal His6-tagged Dyrk1A catalytic domain
[13] = target: Serine/threonine-protein kinase pim-1 (Homo sapiens) (UniProt P11309); test: Inhibition of full length recombinant human His-tagged PIM1 expressed in baculovirus expression system at 5 uM relative to control; summary of the method: as §3
Homo sapiens [14] = organism: Homo sapiens; test: Selectivity ratio of IC50 for full length recombinant human GST-tagged Dyrk1B to IC50 for recombinant human N-terminal His6-tagged Dyrk1A catalytic domain
Summary of the method: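 Ratio of Dyrk1B IC50 to Dyrk1A IC50. Both IC50s determined with ATP at 15 μM, from means of at least two independent duplicate experiments.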

[15] = target: Cyclin-dependent kinase 5/CDK5 activator 1 (Homo sapiens) (UniProt Q00535+Q15078); test: Inhibition of full length recombinant human GST-tagged CDK5/His-tagged p25 expressed in baculovirus expression system at 5 uM relative to control; summary of the method: as §3
[16] = target: SRSF protein kinase 1 (Homo sapiens) (UniProt Q96SB4); test: Inhibition of full length recombinant human His-tagged SRPK1 expressed in baculovirus expression system at 5 uM relative to control; summary of the method: as §3
[17] = target: Myosin light chain kinase, smooth muscle (Homo sapiens) (UniProt Q15746); test: Inhibition of full length recombinant human GST-tagged MLCK expressed in baculovirus expression system at 5 uM relative to control; summary of the method: as §3
[18] = target: T5, Serine/threonine-protein kinase 17A (Homo sapiens) (UniProt Q9UEE5); test: Inhibition of full length recombinant human GST-tagged STK17A expressed in baculovirus expression system at 5 uM relative to control; summary of the method: as §3
T5 sequence (whole entry): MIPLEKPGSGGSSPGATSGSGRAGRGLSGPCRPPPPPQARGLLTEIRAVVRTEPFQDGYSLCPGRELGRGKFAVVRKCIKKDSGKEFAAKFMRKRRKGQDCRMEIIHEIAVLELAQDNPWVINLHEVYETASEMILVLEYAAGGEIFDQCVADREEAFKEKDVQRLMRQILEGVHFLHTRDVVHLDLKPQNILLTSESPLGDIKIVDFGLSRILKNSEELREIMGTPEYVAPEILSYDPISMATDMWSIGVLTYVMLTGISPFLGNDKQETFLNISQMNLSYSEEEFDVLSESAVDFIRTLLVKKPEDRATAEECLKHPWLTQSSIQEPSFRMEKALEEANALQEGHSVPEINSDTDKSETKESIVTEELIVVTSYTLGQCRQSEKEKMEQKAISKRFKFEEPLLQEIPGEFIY

[19] = target: T4, Dual specificity protein kinase CLK1; test: Inhibition of recombinant GST-tagged human CLK1 expressed in Escherichia coli at 5 uM using RSRSRSRSR peptide as substrate in presence of [gamma-32P]-ATP
Target sequence in this assay (P49759 whole entry, looked up): as the sequence (P49759 whole entry) above

Chain of Cyclin-dependent kinase 5/CDK5 activator 1 (Homo sapiens) (Q00535 whole entry): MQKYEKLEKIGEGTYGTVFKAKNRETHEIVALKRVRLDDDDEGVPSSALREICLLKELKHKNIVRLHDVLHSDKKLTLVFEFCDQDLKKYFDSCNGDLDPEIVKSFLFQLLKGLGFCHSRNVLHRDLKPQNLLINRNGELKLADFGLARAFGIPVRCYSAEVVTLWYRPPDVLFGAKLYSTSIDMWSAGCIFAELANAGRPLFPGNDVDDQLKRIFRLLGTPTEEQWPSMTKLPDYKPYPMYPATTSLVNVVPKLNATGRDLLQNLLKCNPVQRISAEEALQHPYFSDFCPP
Chain of Cyclin-dependent kinase 5/CDK5 activator 1 (Homo sapiens) (Q15078 99-307 partner limits assumed): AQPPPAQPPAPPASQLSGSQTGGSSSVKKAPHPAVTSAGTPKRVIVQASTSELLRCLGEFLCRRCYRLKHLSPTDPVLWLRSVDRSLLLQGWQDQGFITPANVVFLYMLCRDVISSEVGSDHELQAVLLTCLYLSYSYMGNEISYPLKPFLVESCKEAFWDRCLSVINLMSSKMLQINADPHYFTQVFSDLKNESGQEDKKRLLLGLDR
Chain of Myosin light chain kinase, smooth muscle (Homo sapiens) (Q15746 whole entry): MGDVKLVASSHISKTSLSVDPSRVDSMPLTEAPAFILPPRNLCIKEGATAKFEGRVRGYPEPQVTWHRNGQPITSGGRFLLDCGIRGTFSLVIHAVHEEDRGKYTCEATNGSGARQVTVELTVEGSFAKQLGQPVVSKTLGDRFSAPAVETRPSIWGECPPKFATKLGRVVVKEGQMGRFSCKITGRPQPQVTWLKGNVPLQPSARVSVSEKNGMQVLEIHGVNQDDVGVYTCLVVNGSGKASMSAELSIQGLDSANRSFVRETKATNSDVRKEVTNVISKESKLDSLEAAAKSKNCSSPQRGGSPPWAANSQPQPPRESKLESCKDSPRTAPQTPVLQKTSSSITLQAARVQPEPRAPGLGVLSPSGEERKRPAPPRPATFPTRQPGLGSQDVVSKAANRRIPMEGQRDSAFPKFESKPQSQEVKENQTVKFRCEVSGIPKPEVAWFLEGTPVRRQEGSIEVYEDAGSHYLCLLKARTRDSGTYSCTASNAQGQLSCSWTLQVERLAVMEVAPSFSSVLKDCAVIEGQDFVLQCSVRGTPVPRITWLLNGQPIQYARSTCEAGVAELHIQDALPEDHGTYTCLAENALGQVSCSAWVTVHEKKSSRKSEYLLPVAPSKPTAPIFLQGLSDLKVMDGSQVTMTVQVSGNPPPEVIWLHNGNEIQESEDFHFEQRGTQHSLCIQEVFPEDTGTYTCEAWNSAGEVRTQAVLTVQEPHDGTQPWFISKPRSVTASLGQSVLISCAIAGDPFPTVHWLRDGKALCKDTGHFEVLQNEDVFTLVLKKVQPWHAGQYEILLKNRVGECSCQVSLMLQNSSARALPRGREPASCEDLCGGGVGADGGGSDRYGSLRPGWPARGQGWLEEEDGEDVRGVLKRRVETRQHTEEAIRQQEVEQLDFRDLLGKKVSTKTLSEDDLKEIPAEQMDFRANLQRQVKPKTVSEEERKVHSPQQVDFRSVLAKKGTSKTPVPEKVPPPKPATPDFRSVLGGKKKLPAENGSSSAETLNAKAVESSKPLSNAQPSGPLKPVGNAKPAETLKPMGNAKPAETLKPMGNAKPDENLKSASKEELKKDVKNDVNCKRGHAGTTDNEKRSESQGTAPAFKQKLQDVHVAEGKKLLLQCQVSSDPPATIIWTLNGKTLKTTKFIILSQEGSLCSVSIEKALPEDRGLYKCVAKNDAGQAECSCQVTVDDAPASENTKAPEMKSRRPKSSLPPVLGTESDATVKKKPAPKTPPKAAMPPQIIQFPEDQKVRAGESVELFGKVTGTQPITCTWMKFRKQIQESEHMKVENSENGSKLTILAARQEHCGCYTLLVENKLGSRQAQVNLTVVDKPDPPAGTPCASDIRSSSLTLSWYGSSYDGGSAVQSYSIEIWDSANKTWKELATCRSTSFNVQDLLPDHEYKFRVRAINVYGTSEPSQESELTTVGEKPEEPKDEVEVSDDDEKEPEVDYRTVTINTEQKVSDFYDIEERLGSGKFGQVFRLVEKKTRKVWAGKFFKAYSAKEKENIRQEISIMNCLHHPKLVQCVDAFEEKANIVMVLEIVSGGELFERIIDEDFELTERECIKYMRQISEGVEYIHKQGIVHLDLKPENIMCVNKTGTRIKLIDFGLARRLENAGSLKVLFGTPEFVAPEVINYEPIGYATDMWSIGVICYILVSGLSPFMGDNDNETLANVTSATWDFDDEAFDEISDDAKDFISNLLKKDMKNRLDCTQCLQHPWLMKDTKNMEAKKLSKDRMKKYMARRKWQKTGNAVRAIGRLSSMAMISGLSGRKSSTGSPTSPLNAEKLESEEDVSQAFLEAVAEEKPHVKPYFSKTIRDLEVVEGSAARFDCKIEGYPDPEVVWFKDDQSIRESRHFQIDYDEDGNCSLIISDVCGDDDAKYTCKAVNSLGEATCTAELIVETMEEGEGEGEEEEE
Chain of Serine/threonine-protein kinase pim-1 (Homo sapiens) (P11309 whole entry, looked up, the tested form may be a part): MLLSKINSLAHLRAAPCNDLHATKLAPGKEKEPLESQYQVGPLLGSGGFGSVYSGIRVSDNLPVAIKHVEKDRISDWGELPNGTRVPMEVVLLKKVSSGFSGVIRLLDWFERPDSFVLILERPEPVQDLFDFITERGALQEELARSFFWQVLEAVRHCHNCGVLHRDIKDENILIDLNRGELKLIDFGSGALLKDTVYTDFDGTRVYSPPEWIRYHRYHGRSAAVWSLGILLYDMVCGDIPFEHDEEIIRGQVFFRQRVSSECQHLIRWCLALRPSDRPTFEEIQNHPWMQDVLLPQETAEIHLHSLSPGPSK
Chain of Casein kinase I isoform delta (Homo sapiens) (P48730 whole entry, looked up, the tested form may be a part, canonical isoform): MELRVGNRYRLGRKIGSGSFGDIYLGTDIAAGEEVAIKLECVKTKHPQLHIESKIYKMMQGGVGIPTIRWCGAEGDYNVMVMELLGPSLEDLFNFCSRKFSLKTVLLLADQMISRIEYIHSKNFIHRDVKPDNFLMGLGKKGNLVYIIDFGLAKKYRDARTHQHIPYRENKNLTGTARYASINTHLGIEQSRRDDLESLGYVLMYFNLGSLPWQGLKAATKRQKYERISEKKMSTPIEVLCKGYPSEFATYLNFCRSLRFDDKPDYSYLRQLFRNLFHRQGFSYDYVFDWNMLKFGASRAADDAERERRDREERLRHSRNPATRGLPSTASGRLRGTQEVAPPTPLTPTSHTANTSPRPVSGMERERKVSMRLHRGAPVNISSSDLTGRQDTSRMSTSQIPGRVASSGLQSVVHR

COc1cccc(CC(=O)Nc2nc3ccc(OC)cc3s2)c1
inhibition [1]: 25%

COc1ccc2nc(NC(=O)Nc3ccc(C(=O)N4CCN(C)CC4)cc3)sc2c1
inhibition [1]: 0%

O=C(Nc1ccc(C(=O)NCc2ccccc2)cc1)Nc1nc2ccc(O)cc2s1
IC50 [2]: 0.13 µM
IC50 [3]: 0.063 µM
half-life at 0.3 µM [4]: 33 min
inhibition [1]: 69%

COc1ccc2nc(NC(=O)Nc3ccccc3)sc2c1
inhibition [1]: 0%

COc1ccc2nc(NC(=O)NCCN3CCOCC3)sc2c1
inhibition [1]: 0%

O=C(Nc1nc2ccc(O)cc2s1)Oc1ccccc1
inhibition [1]: 0%

CN1CCN(C(=O)c2ccc(NC(=O)Nc3nc4ccc(O)cc4s3)cc2)CC1
Stability [5]: 88%
inhibition [6]: 1%
inhibition [7]: 85%
inhibition [8]: 13%
inhibition [9]: 50%
IC50 [10]: 0.73 µM
inhibition [11]: 9%
Ratio IC50 (Homo sapiens [12]): > 7
inhibition [13]: 29%
IC50 [2]: 1.51 µM
Ratio IC50 (Homo sapiens [14]): 16
inhibition [15]: 2%
inhibition [16]: 5%
inhibition [17]: 45%
IC50 [3]: 0.095 µM
inhibition [18]: 39%
half-life at 0.3 µM [4]: > 60 min
inhibition [1]: 21%
inhibition [19]: 72%

O=C(Cc1cccc(O)c1)Nc1nc2ccc(O)cc2s1
inhibition [1]: 0%

COc1ccc2nc(NC(=O)Oc3ccccc3)sc2c1
inhibition [1]: 0%

O=C(Nc1ccccc1)Nc1nnc(-c2ccncc2)s1
inhibition [1]: 12%

O=C(Nc1cccc(O)c1)Nc1nc2ccc(O)cc2s1
IC50 [2]: 0.37 µM
IC50 [3]: 0.134 µM
inhibition [1]: 54.6%

C[C@]12CC[C@H]3[C@@H](CCC4=CC(=O)CC[C@@]43C)[C@@H]1CC[C@@H]2O [TESTOSTERONE]
half-life at 0.3 µM [4]: 9.6 min

COc1ccc2nc(NC(=O)NCCCN3CCN(C)CC3)sc2c1
inhibition [1]: 0%

COc1ccc2nc(NC(=O)Nc3ccc(C(=O)O)cc3)sc2c1
inhibition [1]: 0%

O=C(Nc1ccccc1)Nc1nc2ccc(O)cc2s1
IC50 [2]: 0.71 µM
IC50 [3]: 0.163 µM
inhibition [1]: 43.6%

COc1ccc2nc(NC(=O)Nc3ccc(C(=O)NCc4ccccc4)cc3)sc2c1
inhibition [1]: 0%
